Among the data in ChEMBL document CHEMBL4130555, “Heterodimeric Diterpenoids Isolated from Euphorbia ebracteolata Roots and Their Inhibitory Effects on α-Glucosidase” (J Nat Prod, 2017) are IC50 and Ki values, retold here.

Assay [1] can be described thus: Inhibition of acetyltransferase activity of Mycobacterium tuberculosis H37Rv GlmU expressed in Escherichia coli BL21(DE3) using acetylcoA as substrate after 30 mins.
For a further assay, the system named is A549. The assay can be described thus: Cytotoxicity against human A549 cells by MTT assay. In kind it is functional, cell-based. Background: Tetrazolium assays rely on reduction of a dye to a coloured formazan, in cell work by metabolically active cells.
The subject of the next assay is Bel-7402. The assay can be described thus: Cytotoxicity against human Bel7402 cells by MTT assay. In kind it is functional, cell-based.
Assay [2] in a line: Inhibition of baker's yeast alpha-glucosidase using p-nitrophenyl-alpha-D-glucopyranoside as substrate preincubated for 0.5 hrs followed by substrate addition measured for 0.5 hrs. Also noted: species or system Saccharomyces cerevisiae. The essentials:
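Enzyme activity measured with p-NPG as substrate, acarbose run alongside as positive control; procedure follows a previously published protocol.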

In another assay the test system is BGC-823. As to the kind of experiment: Cytotoxicity against human BGC823 cells by MTT assay. In kind it is functional, cell-based.
The next assay has as its system A2780. As to the kind of experiment: Cytotoxicity against human A2780 cells by MTT assay. In kind it is functional, cell-based.
The test system of the next assay is HCT-8. As to the kind of experiment: Cytotoxicity against human HCT8 cells by MTT assay. In kind it is functional, cell-based.
Assay [3] in a line: Non-competitive inhibition of baker's yeast alpha-glucosidase using p-nitrophenyl alpha-D-glucopyranoside as substrate preincubated for 0.5 hrs followed by substrate addition measured for 0.5 hrs by Lineweaver-Burk plot analysis. The arrangement: species or system Saccharomyces cerevisiae.

Take `C=C[C@@]1(C)CC[C@]2(C)c3cc4c(c(C)c3CC[C@H]2C1)O[C@@H]1C2=C(C)C(=O)O[C@@]2(O4)[C@H](O)[C@H]2[C@]3(C)CCCC(C)(C)[C@H]3CC[C@@]12O`: the IC50 in assay [1] is 41.9 µM; with A549 it was greater than 100 µM; in the assay with Bel-7402, greater than 100 µM; in assay [2], 50.4 µM; in the assay on BGC-823, greater than 100 µM; in the assay on A2780, greater than 100 µM. This molecule also registered an IC50 in the assay with HCT-8 greater than 100 µM.
As to `C=C[C@@]1(C)CC[C@]2(C)c3cc(O[C@@]45OC(=O)C(C)=C4[C@H]4O[C@]46CC[C@@H]4C(C)(C)CCC[C@@]4(C)[C@@H]6[C@H]5O)c(O)c(C)c3CC[C@H]2C1`, the IC50 in assay [1] is greater than 100 µM; in the assay on A549, greater than 100 µM; in the assay on Bel-7402 it was greater than 100 µM; in assay [2], 7.94 µM; in the assay with BGC-823, greater than 100 µM; in the assay with A2780, greater than 100 µM. In the assay on HCT-8, this molecule showed an IC50 greater than 100 µM. In addition, the affinity in assay [3] corresponds to a Ki of 10.8 µM.
In assay [2], `C[C@H]1O[C@H](O[C@H]2[C@H](O)[C@@H](O)[C@@H](O[C@H]3[C@H](O)[C@@H](O)C(O)O[C@@H]3CO)O[C@@H]2CO)[C@H](O)[C@@H](O)[C@@H]1N[C@H]1C=C(CO)[C@@H](O)[C@H](O)[C@H]1O` (stereo partly specified) [ACARBOSE] displayed an IC50 of 579 µM.

In general, IC50 refers to the concentration needed to halve the response being measured. Read a high IC50 as a need for much substance. The Ki is a measure of affinity in units of concentration, obtained from inhibition or displacement.
